Results collected from several papers.
Lines come from different studies, so protocols differ.
Target: Casein kinase I isoform gamma-1 (CSNK1G1, Homo sapiens, UniProt Q9HCP0)

C#Cc1n[nH]c2c(-c3cn([C@@H](C)c4ccccc4)c(=O)[nH]c3=O)cc(F)cc12  inhibition (enzyme activity; inhibitor; 0.1 µM): 6.6%
N#CC1(c2ccccn2)CCN(Cc2cc(C(=O)O)c(=O)n3ccccc23)CC1  remaining binding (cell-free assay; competition with immobilised ligand; 1 µM): 100%
C#Cc1n[nH]c2c(-c3cn(C(C)c4ccccn4)c(=O)[nH]c3=O)cc(F)cc12 (stereo not drawn)  inhibition (enzyme activity; inhibitor; 1 µM): 5.4%
Cc1nn(C)cc1-c1nc2c(N3CCN(Cc4ccc(Cl)cc4)CC3)c(Cl)cnc2[nH]1  remaining binding (binding; competition with immobilised ligand; 1 µM): 100%
CC(C)(C)c1cc(C=C(C#N)C#N)cc(Br)c1O  remaining activity (enzyme activity; inhibitor; 0.5 µM): 106%
COc1ncccc1-c1cnn2ccc(N3CCN(C(=O)OC(C)C)CC3)nc12  remaining binding (binding; competition with immobilised ligand; 1 µM): 77%
O=c1[nH]c2ccccc2n1C1CCN(Cc2ccc(-c3[nH]c4cc5ncnc5cc4nc3-c3ccccc3)cc2)CC1  remaining signal (cell-free assay; 0.5 µM): 99.3%
COc1cc(Nc2ncc(F)c(Nc3ccc4c(n3)NC(=O)C(C)(C)O4)n2)cc(OC)c1OC  inhibition (binding; competition with immobilised ligand; 10 µM): 0%
Cn1cc(-c2cccc(N3CCc4c(sc5c4CC(C)(C)C5)C3=O)c2CO)cc(Nc2ccncn2)c1=O  inhibition (enzyme activity; inhibitor; 1 µM): 5%
Cn1cncc1[C@@](O)(COc1ccc(C#N)cc1-c1ccc(OC(F)(F)F)cc1)c1ccc(C#N)cc1  remaining binding (cell-free assay; competition with immobilised ligand; 1 µM): 91%
Cn1cc(-c2cc(F)cc(N3CCn4c(cc5c4CCCC5)C3=O)c2CO)cc(Nc2ccc(N3CCN(C4COC4)CC3)cn2)c1=O  inhibition (enzyme activity; inhibitor; 0.1 µM): 1%
Nc1ncc(-c2nc(N3CCOCC3)nc(N3CCOCC3)n2)c(C(F)F)n1  remaining binding (binding; competition with immobilised ligand; 10 µM): 79%
